{"source": "ChEMBL document CHEMBL3045677", "about": "“Sulfonamide-1,2,4-thiadiazole derivatives as antifungal and antibacterial agents: synthesis, biological evaluation, lipophilicity, and conformational studies” (2010)", "key": {"[1]": {"test_system": "Fulvia fulva", "experiment": "Antifungal activity against Passalora fulva TK5318 at 28 degC measured after 72 hr by microdilution method", "format": "functional", "settings": "TK5318, 72 h", "summary_of_the_method": "(§1)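 Fungi were kept on malt agar at 4 °C. Spores were washed off with sterile 0.85% saline containing 0.1% Tween 80 and adjusted to about 1.0×10⁵ per well. Compounds were dissolved in DMSO (1 mg/ml stock) and serially diluted in malt broth with inoculum in 96-well plates, 72 h at 28 °C, for MIC. MFC came from subculture into fresh broth for a further 72 h at 28 °C.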"}, "[2]": {"test_system": "Aspergillus versicolor", "experiment": "Antifungal activity against Aspergillus versicolor ATCC 11730 at 28 degC measured after 72 hr by microdilution method", "format": "functional", "settings": "ATCC 11730, 72 h", "summary_of_the_method": "as §1"}, "[3]": {"test_system": "Aspergillus flavus", "experiment": "Antifungal activity against Aspergillus flavus ATCC 9643 at 28 degC measured after 72 hr by microdilution method", "format": "functional", "settings": "ATCC 9643, 72 h", "summary_of_the_method": "as §1"}, "[4]": {"test_system": "Aspergillus niger", "experiment": "Antifungal activity against Aspergillus niger ATCC 6275 at 28 degC measured after 72 hr by microdilution method", "format": "functional", "settings": "ATCC 6275, 72 h", "summary_of_the_method": "as §1"}, "[5]": {"test_system": "Trichoderma viride", "experiment": "Antifungal activity against Hypocrea rufa IAM 5061 at 28 degC measured after 72 hr by microdilution method", "format": "functional", "settings": "IAM 5061, 72 h", "summary_of_the_method": "as §1"}, "[6]": {"test_system": "Aspergillus fumigatus", "experiment": "Antifungal activity against plant isolate Aspergillus fumigatus at 28 degC measured after 72 hr by microdilution method", "format": "functional", "summary_of_the_method": "as §1"}, "[7]": {"test_system": "Penicillium ochrochloron", "experiment": "Antifungal activity against Penicillium ochrochloron ATCC 9112 at 28 degC measured after 72 hr by microdilution method", "format": "functional", "settings": "ATCC 9112, 72 h", "summary_of_the_method": "as §1"}, "[8]": {"test_system": "Talaromyces funiculosus", "experiment": "Antifungal activity against Talaromyces funiculosus ATCC 36839 at 28 degC measured after 72 hr by microdilution method", "format": "functional", "settings": "ATCC 36839, 72 h", "summary_of_the_method": "as §1"}, "[9]": {"test_system": "Listeria monocytogenes", "experiment": "Antibacterial activity against Listeria monocytogenes NCTC 7973 at […] degC measured after 72 hr by microdilution method", "format": "functional", "settings": "NCTC 7973, 72 h", "summary_of_the_method": "(§2)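 Bactericidal endpoint: after the 24 h broth microdilution (1.0×10⁴ CFU per well, LB broth, […] °C), wells were serially subcultured into plates of fresh broth and incubated a further 72 h. MBC was the lowest concentration with no visible growth, taken as 99.5% killing of the original inoculum.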"}, "[10]": {"test_system": "Proteus mirabilis", "experiment": "Antibacterial activity against Proteus mirabilis at […] degC measured after 72 hr by microdilution method", "format": "functional", "summary_of_the_method": "as §2"}, "[11]": {"test_system": "Salmonella typhimurium", "experiment": "Antibacterial activity against Salmonella enterica subsp. enterica serovar TyphimuriumATCC 13311 at […] degC measured after 72 hr by microdilution method", "format": "functional, Salmonella enterica subsp. enterica serovar Typhimurium", "settings": "ATCC 13311, 72 h", "summary_of_the_method": "as §2"}, "[12]": {"test_system": "Pseudomonas aeruginosa", "experiment": "Antibacterial activity against Pseudomonas aeruginosa ATCC 27853 at […] degC measured after 72 hr by microdilution method", "format": "functional", "settings": "ATCC 27853, 72 h", "summary_of_the_method": "as §2"}, "[13]": {"test_system": "Escherichia coli", "experiment": "Antibacterial activity against Escherichia coli ATCC 35210 at […] degC measured after 72 hr by microdilution method", "format": "functional", "settings": "ATCC 35210, 72 h", "summary_of_the_method": "as §2"}, "[14]": {"test_system": "Staphylococcus aureus", "experiment": "Antibacterial activity against Staphylococcus aureus ATCC 6538 at […] degC measured after 72 hr by microdilution method", "format": "functional", "settings": "ATCC 6538, 72 h", "summary_of_the_method": "as §2"}, "[15]": {"test_system": "Micrococcus flavus", "experiment": "Antibacterial activity against Micrococcus flavus ATCC 10240 at […] degC measured after 72 hr by microdilution method", "format": "functional", "settings": "ATCC 10240, 72 h", "summary_of_the_method": "as §2"}, "[16]": {"test_system": "Bacillus cereus", "experiment": "Antibacterial activity against clinical isolate Bacillus cereus at […] degC measured after 72 hr by microdilution method", "format": "functional", "summary_of_the_method": "as §2"}, "[17]": {"test_system": "Listeria monocytogenes", "experiment": "Antibacterial activity against Listeria monocytogenes NCTC 7973 at […] degC measured after 24 hr by microdilution method", "format": "functional", "settings": "NCTC 7973, 24 h", "summary_of_the_method": "(§3)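 Bacteria suspended in sterile saline at 1.0×10⁵ CFU/ml and added at 1.0×10⁴ CFU per well to LB broth with compound (1 mg/ml) in 96-well plates. Incubated 24 h at […] °C. MIC was the lowest concentration without visible growth under a binocular microscope. OD 655 nm was read against a blank and a positive control.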"}, "[18]": {"test_system": "Salmonella typhimurium", "experiment": "Antibacterial activity against Salmonella enterica subsp. enterica serovar Typhimurium ATCC 13311 at […] degC measured after 24 hr by microdilution method", "format": "functional", "settings": "ATCC 13311, 24 h", "summary_of_the_method": "as §3"}, "[19]": {"test_system": "Pseudomonas aeruginosa", "experiment": "Antibacterial activity against Pseudomonas aeruginosa ATCC 27853 at […] degC measured after 24 hr by microdilution method", "format": "functional", "settings": "ATCC 27853, 24 h", "summary_of_the_method": "as §3"}, "[20]": {"test_system": "Proteus mirabilis", "experiment": "Antibacterial activity against Proteus mirabilis at […] degC measured after 24 hr by microdilution method", "format": "functional", "summary_of_the_method": "as §3"}, "[21]": {"test_system": "Escherichia coli", "experiment": "Antibacterial activity against Escherichia coli ATCC 35210 at […] degC measured after 24 hr by microdilution method", "format": "functional", "settings": "ATCC 35210, 24 h", "summary_of_the_method": "as §3"}, "[22]": {"test_system": "Staphylococcus aureus", "experiment": "Antibacterial activity against Staphylococcus aureus ATCC 6538 at […] degC measured after 24 hr by microdilution method", "format": "functional", "settings": "ATCC 6538, 24 h", "summary_of_the_method": "as §3"}, "[23]": {"test_system": "Bacillus cereus", "experiment": "Antibacterial activity against clinical isolate Bacillus cereus at […] degC measured after 24 hr by microdilution method", "format": "functional", "summary_of_the_method": "as §3"}, "[24]": {"test_system": "Micrococcus flavus", "experiment": "Antibacterial activity against Micrococcus flavus ATCC 10240 at […] degC measured after 24 hr by microdilution method", "format": "functional", "settings": "ATCC 10240, 24 h", "summary_of_the_method": "as §3"}}, "data": [{"smiles": "COc1cc(Cc2nnc(Nc3ccccc3)s2)c(S(=O)(=O)N(C)C)cc1OC", "values": [{"measurement": "MFC", "setting": "[1]", "result": 23, "unit": "µM"}, {"measurement": "MIC", "setting": "[1]", "result": 11.5, "unit": "µM"}, {"measurement": "MFC", "setting": "[2]", "result": 23, "unit": "µM"}, {"measurement": "MIC", "setting": "[2]", "result": 11.5, "unit": "µM"}, {"measurement": "MFC", "setting": "[3]", "result": 46, "unit": "µM"}, {"measurement": "MIC", "setting": "[3]", "result": 23, "unit": "µM"}, {"measurement": "MFC", "setting": "[4]", "result": 46, "unit": "µM"}, {"measurement": "MIC", "setting": "[4]", "result": 23, "unit": "µM"}, {"measurement": "MFC", "setting": "[5]", "result": 23, "unit": "µM"}, {"measurement": "MIC", "setting": "[5]", "result": 11.5, "unit": "µM"}, {"measurement": "MFC", "setting": "[6]", "result": 46, "unit": "µM"}, {"measurement": "MIC", "setting": "[6]", "result": 11.5, "unit": "µM"}, {"measurement": "MFC", "setting": "[7]", "result": 46, "unit": "µM"}, {"measurement": "MIC", "setting": "[7]", "result": 23, "unit": "µM"}, {"measurement": "MFC", "setting": "[8]", "result": 23, "unit": "µM"}, {"measurement": "MIC", "setting": "[8]", "result": 11.5, "unit": "µM"}, {"measurement": "MBC", "setting": "[9]", "result": 92, "unit": "µM"}, {"measurement": "MBC", "setting": "[10]", "result": 46, "unit": "µM"}, {"measurement": "MBC", "setting": "[11]", "result": 92, "unit": "µM"}, {"measurement": "MBC", "setting": "[12]", "result": 46, "unit": "µM"}, {"measurement": "MBC", "setting": "[13]", "result": 46, "unit": "µM"}, {"measurement": "MBC", "setting": "[14]", "result": 92, "unit": "µM"}, {"measurement": "MBC", "setting": "[15]", "result": 17.5, "unit": "µM"}, {"measurement": "MBC", "setting": "[16]", "result": 46, "unit": "µM"}, {"measurement": "MIC", "setting": "[17]", "result": 46, "unit": "µM"}, {"measurement": "MIC", "setting": "[18]", "result": 46, "unit": "µM"}, {"measurement": "MIC", "setting": "[19]", "result": 46, "unit": "µM"}, {"measurement": "MIC", "setting": "[20]", "result": 46, "unit": "µM"}, {"measurement": "MIC", "setting": "[21]", "result": 46, "unit": "µM"}, {"measurement": "MIC", "setting": "[22]", "result": 46, "unit": "µM"}, {"measurement": "MIC", "setting": "[23]", "result": 23, "unit": "µM"}, {"measurement": "MIC", "setting": "[24]", "result": 11.5, "unit": "µM"}]}, {"smiles": "COc1cc(Cc2nnc(Nc3ccc(Cl)cc3)s2)c(S(=O)(=O)N(C)C)cc1OC", "values": [{"measurement": "MFC", "setting": "[1]", "result": 85.2, "unit": "µM"}, {"measurement": "MIC", "setting": "[1]", "result": 21.3, "unit": "µM"}, {"measurement": "MFC", "setting": "[2]", "result": 42.6, "unit": "µM"}, {"measurement": "MIC", "setting": "[2]", "result": 10.7, "unit": "µM"}, {"measurement": "MFC", "setting": "[3]", "result": 42.6, "unit": "µM"}, {"measurement": "MIC", "setting": "[3]", "result": 10.7, "unit": "µM"}, {"measurement": "MFC", "setting": "[4]", "result": 42.6, "unit": "µM"}, {"measurement": "MIC", "setting": "[4]", "result": 10.7, "unit": "µM"}, {"measurement": "MFC", "setting": "[5]", "result": 21.3, "unit": "µM"}, {"measurement": "MIC", "setting": "[5]", "result": 10.7, "unit": "µM"}, {"measurement": "MFC", "setting": "[6]", "result": 42.6, "unit": "µM"}, {"measurement": "MIC", "setting": "[6]", "result": 10.7, "unit": "µM"}, {"measurement": "MFC", "setting": "[7]", "result": 42.6, "unit": "µM"}, {"measurement": "MIC", "setting": "[7]", "result": 21.3, "unit": "µM"}, {"measurement": "MFC", "setting": "[8]", "result": 21.3, "unit": "µM"}, {"measurement": "MIC", "setting": "[8]", "result": 10.7, "unit": "µM"}, {"measurement": "MBC", "setting": "[9]", "result": 85.2, "unit": "µM"}, {"measurement": "MBC", "setting": "[10]", "result": 42.6, "unit": "µM"}, {"measurement": "MBC", "setting": "[11]", "result": 42.6, "unit": "µM"}, {"measurement": "MBC", "setting": "[12]", "result": 85.2, "unit": "µM"}, {"measurement": "MBC", "setting": "[13]", "result": 85.2, "unit": "µM"}, {"measurement": "MBC", "setting": "[14]", "result": 42.6, "unit": "µM"}, {"measurement": "MBC", "setting": "[15]", "result": 42.6, "unit": "µM"}, {"measurement": "MBC", "setting": "[16]", "result": 21.3, "unit": "µM"}, {"measurement": "MIC", "setting": "[17]", "result": 85.2, "unit": "µM"}, {"measurement": "MIC", "setting": "[18]", "result": 21.3, "unit": "µM"}, {"measurement": "MIC", "setting": "[19]", "result": 42.6, "unit": "µM"}, {"measurement": "MIC", "setting": "[20]", "result": 21.3, "unit": "µM"}, {"measurement": "MIC", "setting": "[21]", "result": 42.6, "unit": "µM"}, {"measurement": "MIC", "setting": "[22]", "result": 21.3, "unit": "µM"}, {"measurement": "MIC", "setting": "[23]", "result": 10.7, "unit": "µM"}, {"measurement": "MIC", "setting": "[24]", "result": 21.3, "unit": "µM"}]}]}
